Active and inactive are the calls of the source. The calls are words filed in the database; no cut-off is given here.
Experiments:
[1] = Antiproliferative activity against human HBL1 cells assessed as inhibition of cell growth incubated for 72 hrs by Celltiter-Glo luminescent assay; type: functional
In short: (§1)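 Exponentially growing cells were seeded at 1 × 10⁴ per 100 μL. HBL-1 and TMD8 were kept in RPMI with 10% FBS, 2 mM glutamine and 10 mM HEPES; OCI-LY1 in Iscove's medium with 20% FBS; all at 37 °C and 5% CO2. Cells were exposed to DMSO or 2-fold serial dilutions from 100 μM for 72 h, in triplicate on one plate. CellTiter-Glo luminescence was read after 1 h. Growth inhibition was calculated against control, accounting for initial cell number, and GI50 was fitted.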

[2] = target: T1, Mucosa-associated lymphoid tissue lymphoma translocation protein 1 (Homo sapiens, UniProt Q9UDY8); experiment: Inhibition of N-terminal his-tagged GCN4 leucine zipper fused human MALT1 […] expressed in Escherichia coli using Ac-LVSR-AMC as substrate by HTS assay
T1 sequence (Q9UDY8 whole entry): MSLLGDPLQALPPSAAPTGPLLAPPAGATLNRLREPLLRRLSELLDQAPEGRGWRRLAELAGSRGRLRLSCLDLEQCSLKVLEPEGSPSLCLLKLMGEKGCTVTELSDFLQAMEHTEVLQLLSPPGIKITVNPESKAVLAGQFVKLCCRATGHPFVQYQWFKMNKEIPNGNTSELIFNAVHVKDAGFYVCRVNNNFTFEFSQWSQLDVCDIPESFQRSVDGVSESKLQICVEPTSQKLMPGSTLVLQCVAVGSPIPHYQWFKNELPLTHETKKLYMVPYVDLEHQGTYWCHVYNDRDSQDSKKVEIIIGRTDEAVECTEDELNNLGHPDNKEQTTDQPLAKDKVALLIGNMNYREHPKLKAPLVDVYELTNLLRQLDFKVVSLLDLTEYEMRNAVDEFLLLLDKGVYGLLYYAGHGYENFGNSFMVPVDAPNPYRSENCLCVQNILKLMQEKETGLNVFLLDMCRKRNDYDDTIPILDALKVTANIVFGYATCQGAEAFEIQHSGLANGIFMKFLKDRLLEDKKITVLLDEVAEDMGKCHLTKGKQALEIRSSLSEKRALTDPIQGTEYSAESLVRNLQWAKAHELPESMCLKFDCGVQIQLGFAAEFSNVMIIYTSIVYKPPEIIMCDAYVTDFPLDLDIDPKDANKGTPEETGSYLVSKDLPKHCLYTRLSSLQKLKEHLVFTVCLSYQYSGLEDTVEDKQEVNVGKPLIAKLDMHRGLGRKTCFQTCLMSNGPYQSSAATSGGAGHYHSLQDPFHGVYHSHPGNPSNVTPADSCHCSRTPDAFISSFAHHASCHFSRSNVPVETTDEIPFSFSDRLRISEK

OCI-Ly1 = experiment: Antiproliferative activity against human OCI-Ly1 cells assessed as inhibition of cell growth incubated for 72 hrs by Celltiter-Glo luminescent assay; type: functional; in short: as §1
TMD8 = experiment: Antiproliferative activity against human TMD8 cells assessed as inhibition of cell growth incubated for 72 hrs by Celltiter-Glo luminescent assay; type: functional; in short: as §1

Row | IC50 [2] [µM] | GI50 (OCI-Ly1) [µM] | Compound | GI50 [1] [µM] | GI50 (TMD8) [µM] | Activity (OCI-Ly1)
1 | 5.2 | 36.8 | O=C(NCc1ccco1)c1sc(=S)n2c1[nH]c(=O)c1cc(Br)ccc12 | 13.2 | 16.2 | –
2 | 12 | – | Cc1ccccc1C1CCN(c2ccc(NC(=O)c3ccc(Cl)cc3)c(C(=O)O)c2)C1 (stereo not drawn) | – | – | –
3 | > 25 | – | O=C(Nc1ccccc1)c1sc(=S)n2c1[nH]c(=O)c1ccccc12 | – | – | –
4 | 3 | – | COC(=O)c1ccc2c(=O)[nH]c3c(C(=O)Nc4cccc(Cl)c4[N+](=O)[O-])sc(=S)n3c2c1 | – | – | –
5 | 6.7 | 21 | O=C(Nc1ccc([N+](=O)[O-])cc1)c1sc(=S)n2c1[nH]c(=O)c1ccccc12 | 14.3 | 4 | –
6 | 3.3 | 20.2 | O=C(Nc1cc(Cl)cc(Cl)c1)c1sc(=S)n2c1[nH]c(=O)c1cc(Br)ccc12 | 18.4 | 3.9 | –
7 | > 25 | – | COc1ccccc1NC(=O)c1sc(=S)n2c1[nH]c(=O)c1ccccc12 | – | – | –
8 | 16.1 | 17.1 | O=C(Nc1cccc(F)c1)c1sc(=S)n2c1[nH]c(=O)c1cc(Br)ccc12 | 17.1 | 17.1 | –
9 | > 25 | – | COc1cccc(NC(=O)c2sc(=S)n3c2[nH]c(=O)c2ccccc23)c1 | – | – | –
10 | 5.2 | 20.7 | COc1ccc(OC)c(NC(=O)c2sc(=S)n3c2[nH]c(=O)c2ccc(Cl)cc23)c1 | 8.2 | 8.4 | –
11 | 14.9 | 23.7 | O=C(O)c1cccc(NC(=O)c2sc(=S)n3c2[nH]c(=O)c2cc(Br)ccc23)c1 | 12.4 | 23.7 | –
12 | 2.2 | 10 | O=C(Nc1cc(Cl)cc(Cl)c1)c1sc(=S)n2c1[nH]c(=O)c1ccccc12 | 8 | 3.7 | –
13 | 18.8 | – | COc1ccc(OC)c(NC(=O)c2sc(=S)n3c2[nH]c(=O)c2ccc(Br)cc23)c1 | – | – | –
14 | 7 | 13 | COc1ccc(OC)c(NC(=O)c2sc(=S)n(-c3ccc(Cl)cc3)c2NC(=O)CCl)c1 | 1.5 | 1 | –
15 | > 25 | – | O=C(Nc1ccc(Cl)cc1)c1sc(=S)n2c1[nH]c(=O)c1ccccc12 | – | – | –
16 | 3.2 | 28.1 | COc1ccc(OC)c(NC(=O)c2sc(=S)n3c2[nH]c(=O)c2cc(Cl)ccc23)c1 | 14 | 12.4 | –
17 | 5.1 | 18.6 | COC(=O)c1ccc2c(=O)[nH]c3c(C(=O)Nc4ccc(Cl)cc4)sc(=S)n3c2c1 | 14.8 | 4.4 | –
18 | 6 | – | COc1ccccc1CNC(=O)c1sc(=S)n2c1[nH]c(=O)c1cc(Cl)ccc12 | 40 | 40 | inactive
19 | 5.3 | 13.4 | COC(=O)c1ccc2c(=O)[nH]c3c(C(=O)Nc4cc(OC)ccc4OC)sc(=S)n3c2c1 | 6.7 | 7 | –
20 | 11 | – | Cc1ccccc1NC(=O)c1sc(=S)n2c1[nH]c(=O)c1ccc(Cl)cc12 | – | – | –

Row | IC50 [2] [µM] | GI50 (OCI-Ly1) [µM] | Compound | GI50 [1] [µM] | GI50 (TMD8) [µM] | Activity (OCI-Ly1)
21 | 3.2 | – | CCc1ccccc1NC(=O)c1sc(=S)n2c1[nH]c(=O)c1ccc(C(=O)OC)cc12 | – | – | –
22 | > 25 | – | COc1ccc(OC)c(NC(=O)c2sc(=S)n3c2[nH]c(=O)c2cc(OC)ccc23)c1 | – | – | –
23 | 4.3 | – | COC(=O)c1ccc2c(=O)[nH]c3c(C(=O)Nc4ccc([N+](=O)[O-])cc4)sc(=S)n3c2c1 | – | – | –
24 | 17 | – | COc1ccc(OC)c(NC(=O)c2sc(=S)n3c2[nH]c(=O)c2ccc(F)cc23)c1 | – | – | –
25 | 2.3 | 30 | O=C(NCc1ccccc1Cl)c1sc(=S)n2c1[nH]c(=O)c1cc(Br)ccc12 | 19 | 15 | –
26 | 12.3 | – | CC(C)c1ccc(S(=O)(=O)Nc2ccc(N3CCC(Cc4ccccc4)CC3)cc2C(=O)O)cc1 | – | – | –
27 | 5.1 | – | CCc1ccccc1NC(=O)c1sc(=S)n2c1[nH]c(=O)c1ccc(Cl)cc12 | – | – | –
28 | 3.6 | 48 | Cc1ccc(Cl)cc1NC(=O)c1sc(=S)n2c1[nH]c(=O)c1cc3c(cc12)OCO3 | 32 | 12 | –
29 | 5.2 | – | CCc1ccccc1NC(=O)c1sc(=S)n2c1[nH]c(=O)c1cc(F)c(F)cc12 | – | – | –
30 | 2.6 | – | O=C(Nc1ccc([N+](=O)[O-])cc1)c1sc(=S)n2c1[nH]c(=O)c1ccc(Cl)cc12 | – | – | –
31 | 18.5 | 31.3 | CCc1ccccc1NC(=O)c1sc(=S)n2c1[nH]c(=O)c1cc(C)ccc12 | 31.3 | 31.3 | –
32 | 5.53 | 12.4 | O=C(Nc1cccc(F)c1)c1sc(=S)n2c1[nH]c(=O)c1ccc(Cl)cc12 | 16.8 | 16.8 | –
33 | > 25 | – | COc1ccc(NC(=O)c2sc(=S)n3c2[nH]c(=O)c2ccccc23)cc1 | – | – | –
34 | 6.9 | – | COC(=O)c1ccc2c(=O)[nH]c3c(C(=O)Nc4ccc(Cl)c(Cl)c4)sc(=S)n3c2c1 | – | – | –
35 | 11.6 | – | COc1ccc(OC)c(NC(=O)c2sc(=S)n3c2[nH]c(=O)c2cc(F)c(F)cc23)c1 | – | – | –
36 | 6.9 | 12.9 | COc1ccc(OC)c(NC(=O)c2sc(=S)n3c2[nH]c(=O)c2cc(Br)ccc23)c1 | 11.7 | 11 | –
37 | 7.4 | – | O=C(Nc1cc(Cl)cc(Cl)c1)c1sc(=S)n2c1[nH]c(=O)c1ccc(Cl)cc12 | – | – | –
38 | > 25 | – | COc1ccc(OC)c(NC(=O)c2sc(=S)n3c2[nH]c(=O)c2cc(OC)c(OC)cc23)c1 | – | – | –
39 | 14.7 | – | CCc1ccccc1NC(=O)c1sc(=S)n2c1[nH]c(=O)c1ccccc12 | – | – | –
40 | 13 | – | Cc1ccc(S(=O)(=O)C2=C(O)C(=O)N(Cc3ccc(F)cc3)C2c2ccc(C(C)C)cc2)cc1 (stereo not drawn) | – | – | –

Row | IC50 [2] [µM] | GI50 (OCI-Ly1) [µM] | Compound | GI50 [1] [µM] | GI50 (TMD8) [µM] | Activity (OCI-Ly1)
41 | 6.1 | 23 | COc1ccccc1NC(=O)c1sc(=S)n2c1[nH]c(=O)c1cc(Cl)ccc12 | 17 | 17 | –
42 | 12.2 | 21.6 | COC(=O)c1ccc2c(=O)[nH]c3c(C(=O)Nc4ccc(F)cc4F)sc(=S)n3c2c1 | 14.2 | 28.2 | –
43 | 4.6 | 12.7 | COc1ccc(OC)c(NC(=O)c2sc(=S)n(-c3cccc(Br)c3)c2NC(=O)CCl)c1 | 1.8 | 1.2 | –
44 | 4.4 | – | CCc1ccccc1NC(=O)c1sc(=S)n2c1[nH]c(=O)c1cc(Br)ccc12 | – | – | –
45 | 3.2 | 13.3 | COc1ccc(OC)c(NC(=O)c2sc(=S)n(-c3cccc(C(F)(F)F)c3)c2NC(=O)CCl)c1 | 2.2 | 1.3 | –
46 | 14 | 14.2 | COc1cc2c(=O)[nH]c3c(C(=O)Nc4cc(Cl)cc(Cl)c4)sc(=S)n3c2cc1OC | 2.2 | 6.3 | –
47 | 8.36 | 22.8 | O=C(O)c1cccc(NC(=O)c2sc(=S)n3c2[nH]c(=O)c2ccc(Cl)cc23)c1 | 22.8 | 22.8 | –
48 | > 25 | – | O=C(Nc1ccc(Cl)c(Cl)c1)c1sc(=S)n2c1[nH]c(=O)c1ccccc12 | – | – | –
49 | 20.4 | – | O=C(Nc1ccccc1Cl)c1sc(=S)n2c1[nH]c(=O)c1ccccc12 | – | – | –
50 | 5.5 | 11.8 | COc1ccc(OC)c(NC(=O)c2sc(=S)n(-c3cccc(C#N)c3)c2NC(=O)CCl)c1 | 1.7 | 1.6 | –
51 | 7.16 | – | Cc1ccc(NC(=O)c2sc(=S)n3c2[nH]c(=O)c2cc(C)ccc23)c(C)c1 | 20.4 | 15.6 | inactive
52 | 7.7 | – | COc1ccccc1NC(=O)c1sc(=S)n2c1[nH]c(=O)c1ccc(Br)cc12 | – | – | –
53 | > 25 | – | COc1ccc(OC)c(NC(=O)c2sc(=S)n3c2[nH]c(=O)c2ccccc23)c1 | – | – | –
54 | 21.1 | – | Cc1ccc2c(c1)c(=O)[nH]c1c(C(=O)Nc3ccccc3C)sc(=S)n12 | 24.7 | 24.7 | –
55 | 4.4 | – | O=C(Nc1cccc(Cl)c1[N+](=O)[O-])c1sc(=S)n2c1[nH]c(=O)c1ccc(Cl)cc12 | – | – | –
56 | > 25 | – | CCc1ccc(NC(=O)c2sc(=S)n3c2[nH]c(=O)c2ccccc23)cc1 | – | – | –
57 | 2.5 | – | COC(=O)c1ccc2c(=O)[nH]c3c(C(=O)Nc4cc(Cl)cc(Cl)c4)sc(=S)n3c2c1 | – | – | –
58 | 12.8 | – | COc1cccc(CNC(=O)c2sc(=S)n3c2[nH]c(=O)c2cc(Cl)ccc23)c1 | 28.2 | 21.6 | –
59 | > 25 | – | COc1ccc(OC)c(NC(=O)c2sc(=S)n3c2[nH]c(=O)c2ccc(OC)cc23)c1 | – | – | –

From ChEMBL document CHEMBL5032510, “Identification of Novel Fused Heteroaromatics-Based MALT1 Inhibitors by High-Throughput Screening to Treat B Cell Lymphoma” (J Med Chem, 2021)
